The values that follow come from ChEMBL document CHEMBL6134787, “Fexinidazole optimization: enhancing anti-leishmanial profile, metabolic stability and hERG safety” (RSC Med Chem, 2024).

pIC50: −log10 of the molar value.

Series [1] has as its system Leishmania donovani. The experiment in a line: Antileishmanial activity against miltefosine resistant Leishmania donovani HU3MILR40 promastigotes […] assessed as inhibition of parasite growth incubated for 72 hrs by automatic microtiter plate reader analysis. The format is functional, organism-based. In a few lines:
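Promastigote (free parasite) assay: Schneider's Drosophila medium with 4 mM glutamine, 25 μg mL−1 gentamicin, 10% heat-inactivated FBS, pH 6.9, 27 °C. 1.5 × 10^5 promastigotes per well exposed to a concentration series for 72 h at 27 °C.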

The test system of the next series is RAW264.7. The experiment in a line: Cytotoxicity against mouse RAW264.7 cells assessed as inhibition of cell growth incubated for 72 hrs by MTS assay. The format is functional, cell-based. As to conditions: RAW264.7, 72 h. In a few lines: (§1)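 Cells in DMEM + 10% heat-inactivated FBS with penicillin/streptomycin at 37 °C, 5% CO2. They were seeded at 1 × 10^4/well and incubated with a concentration series for 72 h at 37 °C. Viability was read by MTS/PMS assay at 490 nm and IC50 derived.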
A general note: Tetrazolium assays rely on reduction of a dye to a coloured formazan, in cell work by metabolically active cells.

The nature of series [2]: Hepatotoxicity against mouse TAMH cells assessed as cell viability at 7.8 to 125 uM incubated for 24 to 48 hrs by MTT assay. The series is classed as toxicity, cell-based. As to conditions: dose lower 7.8 µM, time lower 24 hrs, dose upper 125 µM, time upper 48 hrs, read-out: Activity. In a few lines: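 TAMH mouse liver cells in FCS-free DMEM/F12 with 5% PANEXIN NTA, 10 mM nicotinamide and gentamicin. Seeded at 20 000/well and attached 24 h at 37 °C, 5% CO2. DMSO-diluted compounds were applied for 24 or 48 h. MTT was added for 4 h, formazan dissolved in DMSO and A570 read. Viability was background-corrected and expressed relative to DMSO controls; mean ± SD, ≥3 experiments.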

For a further series, the system named is Leishmania braziliensis. In words: Antileishmanial activity against wild type Leishmania braziliensis UA847 promastigotes […] assessed as inhibition of parasite growth incubated for 72 hrs by automatic microtiter plate reader analysis. The series is classed as functional, organism-based. In a few lines: (§2)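 Promastigotes were grown in Schneider's medium (4 mM glutamine, gentamicin, 10% heat-inactivated FBS, pH 6.9, 27 °C). Cells were seeded at 1.5 × 10^5/well and exposed to a concentration series for 72 h at 27 °C.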

Series [3] addresses Voltage-gated inwardly rectifying potassium channel KCNH2 (Homo sapiens, UniProt Q12809). The experiment in a line: Inhibition of human ERG stably overexpressed in HEK293 cells incubated for 30 mins by FLIPR assay. The format is toxicity, cell-based. As to conditions: human, hek293, 0.5 h; time 30 min.
Series [4] concerns Leishmania donovani. The experiment in a line: Antileishmanial activity against wild type Leishmania donovani HU3 promastigotes […] assessed as inhibition of parasite growth incubated for 72 hrs by automatic microtiter plate reader analysis. The format is functional, organism-based.
Series [5] is described as follows: Metabolic stability in rat liver microsome assessed as compound remaining at 20 uM measured after 32 mins in presence of NADP and GSH by HPLC analysis. The series is classed as ADME. As to conditions: liver microsomes, read-out: Stability. In a few lines:
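Rat liver microsomes (final 2 mg/mL) in 50 mM phosphate pH 7.4 with 0.3 mM NADP+, 5.3 mM glucose-6-phosphate, G6PDH, 10 mM MgCl2 and 5 mM EDTA. 20 μM compound added at 37 °C. Aliquots at 0, 16 and 32 min were quenched in ice-cold acetonitrile and centrifuged. HPLC peak area at 254/280 nm was expressed relative to 0 min.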
(In general: Liver microsomes are a subcellular fraction often used to study metabolism.)

The subject of a further series is Leishmania major. In words: Antileishmanial activity against wild type Leishmania major FV1 promastigotes […] assessed as inhibition of parasite growth incubated for 72 hrs by automatic microtiter plate reader analysis. The format is functional, organism-based. In a few lines: as §2
Series [6] can be described thus: Metabolic stability in rat liver S9 fraction assessed as compound remaining at 20 uM measured after 32 mins in presence of NADP and GSH by HPLC analysis. The series is classed as ADME, subcellular. As to conditions: read-out: Stability. In a few lines: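 Rat liver S9 (final 4 mg/mL) in 50 mM phosphate pH 7.4 with NADPH-regenerating system (0.3 mM NADP+, 5.3 mM glucose-6-phosphate, G6PDH), 10 mM MgCl2 and 5 mM EDTA. Pre-warmed 10 min at 37 °C, then 20 μM compound and 5.5 μM GSH added. Samples taken at 0, 16 and 32 min were quenched in ice-cold acetonitrile. HPLC (254/280 nm) peak area was expressed relative to 0 min.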

The subject of a further series is Leishmania amazonensis. The experiment in a line: Antileishmanial activity against wild type Leishmania amazonensis LV78 promastigotes […] assessed as inhibition of parasite growth incubated for 72 hrs by automatic microtiter plate reader analysis. The series is classed as functional, organism-based. In a few lines: as §2
The nature of series [7]: Cytotoxicity against mouse L929 cells assessed as inhibition of cell growth incubated for 72 hrs by MTS assay. The series is classed as toxicity, cell-based. In a few lines:
as §1

Chain of Voltage-gated inwardly rectifying potassium channel KCNH2 (Q12809 whole entry): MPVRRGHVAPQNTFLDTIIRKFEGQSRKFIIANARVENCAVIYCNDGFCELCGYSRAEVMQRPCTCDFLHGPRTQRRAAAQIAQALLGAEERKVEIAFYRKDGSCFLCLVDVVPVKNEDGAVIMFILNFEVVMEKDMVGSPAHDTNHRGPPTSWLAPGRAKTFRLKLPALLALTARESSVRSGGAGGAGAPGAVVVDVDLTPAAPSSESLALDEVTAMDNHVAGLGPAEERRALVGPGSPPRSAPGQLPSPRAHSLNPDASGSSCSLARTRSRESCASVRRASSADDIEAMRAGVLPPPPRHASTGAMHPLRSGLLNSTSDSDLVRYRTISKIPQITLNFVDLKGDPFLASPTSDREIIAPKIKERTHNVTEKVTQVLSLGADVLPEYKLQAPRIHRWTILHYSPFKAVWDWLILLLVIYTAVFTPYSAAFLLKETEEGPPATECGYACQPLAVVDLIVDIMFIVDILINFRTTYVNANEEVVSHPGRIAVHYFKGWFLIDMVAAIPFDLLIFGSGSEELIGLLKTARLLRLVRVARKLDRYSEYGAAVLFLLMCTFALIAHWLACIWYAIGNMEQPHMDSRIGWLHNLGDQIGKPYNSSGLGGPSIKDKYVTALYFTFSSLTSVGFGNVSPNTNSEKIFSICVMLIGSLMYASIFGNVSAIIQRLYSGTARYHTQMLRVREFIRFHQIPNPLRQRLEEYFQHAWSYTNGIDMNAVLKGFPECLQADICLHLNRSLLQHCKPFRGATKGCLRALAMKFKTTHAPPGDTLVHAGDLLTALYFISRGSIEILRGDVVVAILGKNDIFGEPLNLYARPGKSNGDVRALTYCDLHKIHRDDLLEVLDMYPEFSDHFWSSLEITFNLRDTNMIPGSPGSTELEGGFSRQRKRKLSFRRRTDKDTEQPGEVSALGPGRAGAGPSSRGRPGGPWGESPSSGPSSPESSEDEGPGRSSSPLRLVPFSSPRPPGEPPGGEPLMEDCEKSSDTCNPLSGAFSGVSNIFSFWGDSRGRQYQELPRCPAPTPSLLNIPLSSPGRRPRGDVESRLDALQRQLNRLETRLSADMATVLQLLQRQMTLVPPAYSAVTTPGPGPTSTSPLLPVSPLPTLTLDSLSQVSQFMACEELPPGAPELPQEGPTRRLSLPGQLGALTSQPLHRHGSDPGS

On to `COc1ccc(Cn2ccn3cc([N+](=O)[O-])nc3c2=O)cc1`, for which the pIC50 (in general, the negative decadic logarithm of the IC50, by convention in mol/L) in the series on Leishmania donovani [1] was < 4.73; in the series on RAW264.7, < 4.00; in the series on Leishmania braziliensis, < 4.70; in the series with Leishmania donovani [4], < 4.91; in the series with Leishmania major it was 5.16; with Leishmania amazonensis it was < 4.70. For the same molecule, the viability at up to 125 µM in series [2] is > 50%. In addition, the IC25 (in general, the concentration at which the effect reaches the 25% level) in series [3] was > 2 µM. The remaining at 32 min, 20 µM in series [5] and in series [6] was 100% each time. For the same molecule, the IC50 (in general, the concentration that inhibits the measured activity by half) at 72 h in series [7] is > 100 µM.

With `Cn1c([N+](=O)[O-])cnc1C(=O)N1CCS(=O)(=O)CC1`, the pIC50 is 4.86 with Leishmania donovani [1]; < 4.00 in the series on RAW264.7; 4.91 with Leishmania braziliensis; 5.12 in the series with Leishmania donovani [4]; 5.47 in the series with Leishmania major; 4.88 in the series on Leishmania amazonensis. The viability at up to 125 µM in [2] was > 50%. Besides, in [3], the IC25 was > 6.2 µM. Moreover, the remaining at 32 min, 20 µM in series [5] and in [6] was 100% each time. In addition, the IC50 at 72 h in series [7] is > 100 µM.

Take `CS(=O)(=O)c1ccc(OCC2Cn3cc([N+](=O)[O-])nc3O2)cc1` (configuration not stated): the pIC50 in the series on Leishmania donovani [1] was 5.35; in the series on RAW264.7, < 4.00; with Leishmania braziliensis it was < 4.70; in the series with Leishmania donovani [4] it was < 4.70; in the series with Leishmania major it was < 4.70; in the series on Leishmania amazonensis it was < 4.70. Further, in [2], the viability at up to 125 µM was > 50%. The molecule further displayed an IC25 in series [3] of 15.2 µM. Also, the remaining at 32 min, 20 µM in series [5] and in [6] was 100% throughout. Also, the IC50 at 72 h in [7] is > 100 µM.

With `CSc1ccc(NC(=O)c2ncc([N+](=O)[O-])n2C)cc1`, the pIC50 with Leishmania donovani [1] was < 4.70; with RAW264.7, < 4.00; in the series with Leishmania braziliensis, < 4.70; in the series on Leishmania donovani [4], < 4.70; with Leishmania major, 5.19; in the series on Leishmania amazonensis, < 4.70. For the same molecule, in [2], the viability at up to 125 µM was > 50%. In series [3], the IC25 is > 3.1 µM. Moreover, the remaining at 32 min, 20 µM in [5] is 0%; in series [6], 6.9%. Besides, the IC50 at 72 h in series [7] is > 100 µM.

Consider `CSc1ccc(OCc2ncc(C#N)n2C)cc1`, for which the pIC50 with Leishmania donovani [1] is < 4.70; in the series on RAW264.7 it was < 4.00; in the series on Leishmania braziliensis, < 4.70; in the series on Leishmania donovani [4] it was < 4.70; in the series on Leishmania major, < 4.70; in the series on Leishmania amazonensis, < 4.70. Besides, the viability at up to 125 µM in series [2] was > 50%. Moreover, the IC25 in series [3] worked out at 27.1 µM. Also, the remaining at 32 min, 20 µM turned out to be 8.2% in [5] and 82.6% in [6]. Also, in series [7], the half-inhibitory concentration (IC50) at 72 h is > 100 µM.

Turning to `CSc1ccc(Cn2ccn3cc([N+](=O)[O-])nc3c2=O)cc1`, the pIC50 in the series on Leishmania donovani [1] is < 4.70; with RAW264.7, 4.32; in the series with Leishmania braziliensis, < 4.70; in the series with Leishmania donovani [4] it was < 4.78; in the series with Leishmania major, 5.05; in the series on Leishmania amazonensis, < 4.70. For the same molecule, in [2], the viability at up to 125 µM is > 50%. In addition, the IC25 in series [3] was > 2 µM. The results for the remaining at 32 min, 20 µM in series [5] and in [6] were 93.1% and 100%, respectively. The IC50 at 72 h in [7] is > 57.5 µM.

In the case of `Cn1c([N+](=O)[O-])cnc1CCc1ccc(S(C)(=N)=O)cc1` (configuration not stated), the pIC50 in the series on Leishmania donovani [1] was < 4.70; with RAW264.7, < 4.00; with Leishmania braziliensis it was < 4.70; with Leishmania donovani [4] it was < 4.70; with Leishmania major, 4.93; in the series with Leishmania amazonensis, < 4.70. Also, the viability at up to 125 µM in series [2] was > 50%. Further, in series [3], the IC25 was 49.4 µM. The remaining at 32 min, 20 µM in [5] and in [6] was 100% throughout. For the same molecule, the IC50 at 72 h in series [7] is > 100 µM.
